Data from ChEMBL document CHEMBL1122469, “Synthesis of 1-(aminomethyl)-1,2,3,4-tetrahydroisoquinolines and their actions at adrenoceptors in vivo and in vitro” (J Med Chem, 1983).
Calls of active or inactive are those of the source. The calls are words filed in the database; no cut-off is given here.

Experiments:
[1] = Ratio of compound Emax(50) to that of isoproterenol Emax(50) in guinea pig, isolated, spontaneously beating, right atrial preparation; Expressed as drug Emax(50)/Iso Emax(50) mean; assay type: functional, Cardiac atrium
How it was run: (§1)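 Right atria from guinea pigs (300–400 g, either sex) killed by cervical dislocation, in 10-mL Krebs–Henseleit baths under 0.02 N tension, spontaneously beating; rate read by tachograph. Two cumulative isoproterenol curves, then one test-compound curve, 30-min intervals, three washes after each. The second isoproterenol curve was the reference, with a desensitization correction (factor 1.2). Intrinsic activity relative to isoproterenol = 1. Ratio = molar EC50 of drug ÷ molar EC50 of isoproterenol, same experiment.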

Adrenergic receptor beta [2] = biological target: T1, Adrenergic receptor beta (Homo sapiens, UniProt P08588+P07550+P13945); test: Beta adrenergic receptor antagonistic activity in guinea pig, isolated, carbachol-contracted tracheal preparations; NA = No antagonism of isoproterenol responses up to 2.2 x 10E-8 mol/L; assay type: functional; conditions: Cavia porcellus; target entry is the homologue from another species
Adrenergic receptor beta [3] = biological target: T1, Adrenergic receptor beta; test: Beta adrenergic receptor agonist activity a in guinea pig, isolated, carbachol-contracted tracheal preparations; assay type: functional; conditions: Cavia porcellus; target entry is the homologue from another species
How it was run: (§2)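 Guinea pigs (300–400 g, either sex) killed by cervical dislocation. Trachea mounted in a 10-mL bath of Krebs–Henseleit under 0.02 N resting tension. Tone raised submaximally with carbachol 10 µmol/L, and relaxation recorded. Cumulative test-compound curves went up to 100 µg/mL, referenced to isoproterenol (=1). Where no maximum was reached, values reflect the 100 µg/mL response. Ratios were taken at 15% of isoproterenol maximum.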

Adrenergic receptor beta [4] = biological target: T1, Adrenergic receptor beta; test: Beta adrenergic receptor agonist activity in reserpine pre-treated guinea pig, isolated, spontaneously beating, right atrial preparation; assay type: functional, tissue-based; conditions: Cavia porcellus; Cardiac atrium; target entry is the homologue from another species
How it was run: (§3)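 Guinea pigs given reserpine 5 mg/kg i.p., atria removed 18–24 h later and tested with tyramine 17 µmol/L beforehand. Spontaneously beating right atria in Krebs–Henseleit under 0.02 N tension, rate recorded. Cumulative isoproterenol curves (second used, corrected) and one test curve at 30-min intervals. Ratio = molar concentration at 50% own maximum ÷ isoproterenol equivalent, same experiment.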

Adrenergic receptor beta [5] = biological target: T1, Adrenergic receptor beta; test: Beta adrenergic receptor agonist activity in guinea pig, isolated, spontaneously beating, right atrial preparation; assay type: functional, tissue-based; conditions: Cavia porcellus; Cardiac atrium; target entry is the homologue from another species; how it was run: as §1
Adrenergic receptor beta [6] = biological target: T1, Adrenergic receptor beta; test: Beta adrenergic receptor antagonistic activity in reserpine pre-treated guinea pig, isolated, spontaneously beating, right atrial preparation; NA = No antagonism of isoproterenol responses up to 2.2 x 10E-8 mol/L; assay type: functional, tissue-based; conditions: Cavia porcellus; Cardiac atrium; target entry is the homologue from another species
How it was run: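 Guinea pigs given reserpine 5 mg/kg i.p. 18–24 h before tissue removal, then checked with tyramine 17 µmol/L. Spontaneously beating right atrium held in Krebs–Henseleit at 0.02 N tension, with rate read by tachograph. Isoproterenol cumulative curves were run before and 15 min after adding the test drug, then repeated after washing at higher drug concentration. pA2 was determined by the Arunlakshana–Schild method.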

Adrenergic receptor beta [7] = biological target: T1, Adrenergic receptor beta; test: Beta adrenergic receptor agonist activity in guinea pig, isolated, carbachol-contracted tracheal preparations; assay type: functional; conditions: Cavia porcellus; target entry is the homologue from another species; how it was run: as §2
[8] = Ratio of compound Emax(50) to that of isoproterenol Emax(50) in reserpine-pretreated, guinea pig, isolated, spontaneously beating, right atrial preparation; Expressed as drug Emax(50)/Iso Emax(50) mean; assay type: functional, Cardiac atrium; how it was run: as §3
Felis catus [9] = test: Activity ratio of molar concentration to molar concentration of isoproterenol in HR in choralose anaesthetized cats; assay type: functional
How it was run: (§4)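 Chloralose (80 mg/kg) plus sodium phenobarbitone (6 mg/kg) i.p.-anesthetized, bilaterally vagotomized cats (2.3–3.6 kg, either sex), spontaneously breathing via tracheal cannula. Brachial vein injection in 0.9% NaCl. Carotid blood pressure and pulse-triggered heart rate recorded. Concurrent cumulative dose–response curves followed isoproterenol. Ratio = molar dose giving 50% of own maximum ÷ isoproterenol molar dose giving 50% of its maximum, same animal.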

Adrenergic receptor beta [10] = biological target: T1, Adrenergic receptor beta; test: Beta adrenergic receptor agonist activity at compound concentration of 100 ug/mL in guinea pig, isolated, carbachol-contracted tracheal preparations; assay type: functional; conditions: Cavia porcellus; target entry is the homologue from another species
Adrenergic receptor beta [11] = biological target: T1, Adrenergic receptor beta; test: Beta adrenergic receptor antagonistic activity in reserpine pre-treated guinea pig, isolated, spontaneously beating, right atrial preparation; assay type: functional, tissue-based, Cavia porcellus, Cardiac atrium; conditions: target entry is the homologue from another species
Adrenergic receptor beta [12] = biological target: T1, Adrenergic receptor beta; test: Beta adrenergic receptor antagonistic activity in guinea pig, isolated, carbachol-contracted tracheal preparations; assay type: functional, Cavia porcellus; conditions: target entry is the homologue from another species
How it was run: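 Guinea pig trachea contracted with carbachol 10 µmol/L, 0.02 N resting tension, Krebs–Henseleit bath. Isoproterenol relaxation curves before and 15 min after antagonist, repeated at higher concentrations after washing. pA2 and slope from Schild plot (Arunlakshana–Schild). Slope difference from 1.0 tested by Student's t test.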

Felis catus [13] = test: Activity ratio of molar concentration to molar concentration of isoproterenol in DBP in choralose anaesthetized cats; assay type: functional; how it was run: as §4

Row | Intrinsic activity (Adrenergic receptor beta [4]) | pD2 (Adrenergic receptor beta [4]) | Intrinsic activity (Adrenergic receptor beta [5]) | pD2 (Adrenergic receptor beta [5]) | Intrinsic activity (Adrenergic receptor beta [10]) | pD2 (Adrenergic receptor beta [10]) | pA2 (Adrenergic receptor beta [11]) | pA2 (Adrenergic receptor beta [12]) | SMILES | Ratio [1] | pA2 (Adrenergic receptor beta [2]) | Intrinsic activity (Adrenergic receptor beta [3]) | pA2 (Adrenergic receptor beta [6]) | pD2 (Adrenergic receptor beta [7]) | Ratio [8] | Activity ratio (Felis catus [9]) | Activity ratio (Felis catus [13])
1 | 0.53 | 4.22 | 0.7 | 4.49 | 0.2 | 3.44 | 4.63 | 4.66 | NCC1NCCc2cc(O)c(O)cc21 (centres undefined) | 8800 |  |  |  |  | 32600 | 12700 | 
2 | 0.59 | 5.18 | 0.42 | 5.05 | 0.06 | 3.49 | 4.84 | 5.05 | CC(C)NCC1NCCc2cc(O)c(O)cc21 (centres undefined) | 2700 |  |  |  |  | 4400 | 1700 | 2200
3 | 0.29 | 5.23 | 0.14 | 5.1 | 0.18 | 3.51 | 4.68 | 5.76 | CC(C)(C)NCC1NCCc2cc(O)c(O)cc21 (centres undefined) | 2100 |  |  |  |  | 3600 | 900 | 

Row | SMILES | Intrinsic activity (Adrenergic receptor beta [4]) | pD2 (Adrenergic receptor beta [4]) | Intrinsic activity (Adrenergic receptor beta [5]) | pD2 (Adrenergic receptor beta [5]) | Intrinsic activity (Adrenergic receptor beta [10]) | pD2 (Adrenergic receptor beta [10]) | pA2 (Adrenergic receptor beta [11]) | pA2 (Adrenergic receptor beta [12]) | Ratio [1] | pA2 (Adrenergic receptor beta [2]) | Intrinsic activity (Adrenergic receptor beta [3]) | pA2 (Adrenergic receptor beta [6]) | pD2 (Adrenergic receptor beta [7]) | Ratio [8] | Activity ratio (Felis catus [9]) | Activity ratio (Felis catus [13])
4 | Oc1ccc(CC2NCCc3cc(O)c(O)cc32)cc1O (centres undefined) | 0.95 | 7.05 | 0.94 | 6.96 |  |  |  |  | 26 | inactive | 0.62 | inactive | 6.45 | 38 |  | 
